Measured values: ChEMBL document CHEMBL1152452, “Modifications incorporated in CpG motifs of oligodeoxynucleotides lead to antagonist activity of toll-like receptors 7 and 9” (2009)
The source made the active and inactive calls. The rule behind the calls is not given here.

Key:
[1] = target: T1, Toll-like receptor 9 (Mus musculus) (UniProt Q9EQU3); assay: Activation of mouse TLR9 expressed in HEK293 cells assessed as NF-kappaB level at 1 ug/mL after 18 hrs by reporter gene assay; assay type: cell-based
T1 sequence (whole entry): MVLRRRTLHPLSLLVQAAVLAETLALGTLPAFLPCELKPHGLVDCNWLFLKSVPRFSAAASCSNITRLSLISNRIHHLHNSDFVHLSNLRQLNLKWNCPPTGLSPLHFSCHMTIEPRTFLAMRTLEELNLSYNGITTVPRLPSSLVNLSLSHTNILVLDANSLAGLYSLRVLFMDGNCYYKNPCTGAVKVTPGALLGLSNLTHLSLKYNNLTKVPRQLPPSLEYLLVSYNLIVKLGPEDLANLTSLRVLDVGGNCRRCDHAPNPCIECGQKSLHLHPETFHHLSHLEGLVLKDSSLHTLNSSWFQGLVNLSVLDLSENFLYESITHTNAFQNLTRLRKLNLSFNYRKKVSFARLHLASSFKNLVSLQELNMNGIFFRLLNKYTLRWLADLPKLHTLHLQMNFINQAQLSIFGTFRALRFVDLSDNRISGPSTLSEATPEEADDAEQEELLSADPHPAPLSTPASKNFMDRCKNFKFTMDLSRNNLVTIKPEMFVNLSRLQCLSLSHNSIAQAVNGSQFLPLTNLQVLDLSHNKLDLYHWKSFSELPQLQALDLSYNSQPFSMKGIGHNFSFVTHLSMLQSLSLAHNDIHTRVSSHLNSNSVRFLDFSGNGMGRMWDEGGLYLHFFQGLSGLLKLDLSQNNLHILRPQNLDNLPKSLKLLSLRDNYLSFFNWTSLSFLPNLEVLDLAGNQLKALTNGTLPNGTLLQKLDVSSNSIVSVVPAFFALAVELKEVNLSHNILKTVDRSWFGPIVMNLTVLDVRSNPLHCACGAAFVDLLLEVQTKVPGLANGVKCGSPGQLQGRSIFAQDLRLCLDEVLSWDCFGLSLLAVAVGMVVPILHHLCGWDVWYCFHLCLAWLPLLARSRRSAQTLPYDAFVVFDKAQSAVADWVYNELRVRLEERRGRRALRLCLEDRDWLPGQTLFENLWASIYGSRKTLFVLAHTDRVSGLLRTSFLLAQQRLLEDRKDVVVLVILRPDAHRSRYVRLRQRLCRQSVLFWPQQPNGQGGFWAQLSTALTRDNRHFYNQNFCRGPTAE
In short: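 HEK293 cells stably expressing mouse TLR9 were transiently transfected with a SEAP reporter for 6 h, then stimulated with ODN at 0.1, 0.3 or 1 μg/mL for 18 h. Reporter expression is given as fold change in NF-κB activity over medium. Representative of two independent experiments.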

Mus musculus [2] = assay: Immunostimulatory activity in C57BL/6 mouse assessed as induction of IL10 level in serum at 2 mg/kg, sc after 2 hrs by Luminex multiplex assay; assay type: functional, organism-based; parameters: dose 2 mg/kg
In short: (§1)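 Female C57BL/6 mice, 5–6 weeks old, n = 3, received a single 2 mg/kg subcutaneous ODN injection in the right flank. Blood was taken by retro-orbital bleeding 2 h later. Naive mice served as baseline. Representative of three experiments.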

Mus musculus [3] = assay: Immunostimulatory activity in C57BL/6 mouse assessed as inhibition of 5'-CTATCTGACGTTCTCTGT-3'-induced MIP-1alpha production in serum at 2 mg/kg, sc administered 24 hrs prior to 5'-CTATCTGACGTTCTCTGT-3' challenge measured after 2 hrs by Luminex multiplex assay; assay type: functional, organism-based; parameters: dose 2 mg/kg
In short: (§2)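 C57BL/6 mice received 2 mg/kg ODN sc in one flank. After 24 h, the TLR9 agonist ODN was given at 0.5 mg/kg sc in the opposite flank. Blood was drawn 2 h later and serum cytokines/chemokines were quantified by Luminex multiplex assay. Percent inhibition was taken against the agonist alone. Representative of three experiments.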

Splenocyte [4] = assay: Immunostimulatory activity in C57BL/6 mouse splenocytes assessed as induction of IL12 secretion at 2 to 10 ug/ml after 24 hrs by sandwich ELISA; assay type: functional, cell-based
In short: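 C57BL/6 splenocytes (mice 5–8 weeks) at 5 × 10^6 cells/mL in RPMI complete medium. ODNs dissolved in PBS were added and the cells incubated at 37 °C for 24 h. Supernatant IL-12 or IL-6 was measured by sandwich ELISA. Runs were done two or three times, in duplicate per concentration.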

Mus musculus [5] = assay: Immunostimulatory activity in C57BL/6 mouse assessed as inhibition of 5'-CTATCTGACGTTCTCTGT-3'-induced TNFalpha production in serum at 2 mg/kg, sc administered 24 hrs prior to 5'-CTATCTGACGTTCTCTGT-3' challenge measured after 2 hrs by Luminex multiplex assay; assay type: functional, organism-based; parameters: dose 2 mg/kg; in short: as §2
Splenocyte [6] = assay: Inhibition of 5'-CTATCTGACGTTCTCTGT-3'-induced IL12 secretion in C57BL/6 mouse splenocytes at 4 ug/ml after 24 hrs by sandwich ELISA; assay type: functional, cell-based
In short: (§3)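 Splenocytes from 5–8-week C57BL/6 mice, 5 × 10^6 cells/mL in RPMI complete medium, were co-incubated with the TLR9 agonist ODN (1 µg/mL) plus test ODN at 1 or 4 µg/mL, or over a concentration series, at 37 °C for 24 h. Supernatant IL-12 or IL-6 was measured by sandwich ELISA. Runs were done in duplicate, with three independent experiments.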

Mus musculus [7] = assay: Immunostimulatory activity in C57BL/6 mouse assessed as induction of MCP1 level in serum at 2 mg/kg, sc after 2 hrs by Luminex multiplex assay; assay type: functional, organism-based; parameters: dose 2 mg/kg; in short: as §1
J774 = assay: Activation of NF-kappaB in mouse J774 cells at 2.5 ug/ml after 1 hr by EMSA; assay type: cell-based
In short: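 Murine J774 macrophages in DMEM with 10% FBS and antibiotics, plated at 5×10^6 cells/well. ODNs were given alone or together for 1 h. For inhibition, the agonist ODN at 0.5 μg/mL was co-incubated with the modified ODN at 2.5 μg/mL. Nuclear extracts were resolved by EMSA on native polyacrylamide gels and read by autoradiography.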

Mus musculus [8] = assay: Immunostimulatory activity in C57BL/6 mouse assessed as induction of KC level in serum at 2 mg/kg, sc after 2 hrs by Luminex multiplex assay; assay type: functional, organism-based; parameters: dose 2 mg/kg; in short: as §1
Mus musculus [9] = assay: Immunostimulatory activity in C57BL/6 mouse assessed as inhibition of 5'-CTATCTGACGTTCTCTGT-3'-induced MCP1 production in serum at 2 mg/kg, sc administered 24 hrs prior to 5'-CTATCTGACGTTCTCTGT-3' challenge measured after 2 hrs by Luminex multiplex assay; assay type: functional, organism-based; parameters: dose 2 mg/kg; in short: as §2
Mus musculus [10] = assay: Immunostimulatory activity in C57BL/6 mouse assessed as inhibition of 5'-CTATCTGACGTTCTCTGT-3'-induced IL10 production in serum at 2 mg/kg, sc administered 24 hrs prior to 5'-CTATCTGACGTTCTCTGT-3' challenge measured after 2 hrs by Luminex multiplex assay; assay type: functional, organism-based; parameters: dose 2 mg/kg; in short: as §2
Mus musculus [11] = assay: Immunostimulatory activity in C57BL/6 mouse assessed as induction of IL12 level in serum at 2 mg/kg, sc after 2 hrs by sandwich ELISA; assay type: functional, organism-based; parameters: dose 2 mg/kg; in short: as §1
Splenocyte [12] = assay: Inhibition of 5'-CTATCTGACGTTCTCTGT-3'-induced IL6 secretion in C57BL/6 mouse splenocytes at 4 ug/ml after 24 hrs by sandwich ELISA; assay type: functional, cell-based; in short: as §3

SMILES | Activity [1] | Activity (Mus musculus [2]) | Activity (Mus musculus [3]) | Activity (Splenocyte [4]) | Activity (Mus musculus [5]) | Activity (Splenocyte [6]) | Activity (Mus musculus [7]) | Activity (J774) | Activity (Mus musculus [8]) | Activity (Mus musculus [9]) | Activity (Mus musculus [10]) | Activity (Mus musculus [11]) | Activity (Splenocyte [12])
CO[C@@H]1[C@H](OP(=O)(S)OC[C@H]2O[C@@H](n3cc(C)c(=O)[nH]c3=O)C[C@@H]2OP(=O)(S)OC[C@H]2O[C@@H](n3cc(C)c(=O)[nH]c3=O)C[C@@H]2OP(=O)(S)OC[C@H]2O[C@@H](n3ccc(N)nc3=O)C[C@@H]2OP(=O)(S)OC[C@H]2O[C@@H](n3cc(C)c(=O)[nH]c3=O)C[C@@H]2OP(=O)(S)OC[C@H]2O[C@@H](n3ccc(N)nc3=O)C[C@@H]2OP(=O)(S)OC[C@H]2O[C@@H](n3cc(C)c(=O)[nH]c3=O)C[C@@H]2OP(=O)(S)OC[C@H]2O[C@@H](n3cnc4c(=O)[nH]c(N)nc43)C[C@@H]2OP(=O)(S)OC[C@H]2O[C@@H](n3cc(C)c(=O)[nH]c3=O)C[C@@H]2O)[C@@H](COP(=O)(S)O[C@H]2C[C@H](n3ccc(N)nc3=O)O[C@@H]2COP(=O)(S)O[C@H]2C[C@H](n3cnc4c(N)ncnc43)O[C@@H]2COP(=O)(S)O[C@H]2C[C@H](n3cnc4c(=O)[nH]c(N)nc43)O[C@@H]2COP(=O)(S)O[C@H]2C[C@H](n3cc(C)c(=O)[nH]c3=O)O[C@@H]2COP(=O)(S)O[C@H]2C[C@H](n3ccc(N)nc3=O)O[C@@H]2COP(=O)(S)O[C@H]2C[C@H](n3cc(C)c(=O)[nH]c3=O)O[C@@H]2COP(=O)(S)O[C@H]2C[C@H](n3cnc4c(N)ncnc43)O[C@@H]2COP(=O)(S)O[C@H]2C[C@H](n3cc(C)c(=O)[nH]c3=O)O[C@@H]2COP(=O)(S)O[C@H]2C[C@H](n3ccc(N)nc3=O)O[C@@H]2CO)O[C@H]1n1cnc2c(=O)[nH]c(N)nc21 (stereo partly specified) | inactive | inactive | Active | Active | Active | Active | inactive | inactive | inactive | Active | Active | inactive | Active
Cc1cn([C@@H]2O[C@H](COP(=O)(S)O[C@H]3C[C@H](n4ccc(N)nc4=O)O[C@@H]3COP(=O)(S)O[C@H]3C[C@H](n4cc(C)c(=O)[nH]c4=O)O[C@@H]3COP(=O)(S)O[C@H]3C[C@H](n4ccc(N)nc4=O)O[C@@H]3COP(=O)(S)O[C@H]3C[C@H](n4cc(C)c(=O)[nH]c4=O)O[C@@H]3COP(=O)(S)O[C@H]3C[C@H](n4cc(C)c(=O)[nH]c4=O)O[C@@H]3COP(=O)(S)O[C@H]3C[C@H](n4cnc5c(=O)[nH]c(N)nc54)O[C@@H]3COP(=O)(S)O[C@H]3C[C@H](n4ccc(N)nc4=O)O[C@@H]3COP(=O)(S)O[C@H]3C[C@H](n4cnc5c(N)ncnc54)O[C@@H]3COP(=O)(S)O[C@H]3C[C@H](n4cnc5c(=O)[nH]c(N)nc54)O[C@@H]3COP(=O)(S)O[C@H]3C[C@H](n4cc(C)c(=O)[nH]c4=O)O[C@@H]3COP(=O)(S)O[C@H]3C[C@H](n4ccc(N)nc4=O)O[C@@H]3COP(=O)(S)O[C@H]3C[C@H](n4cc(C)c(=O)[nH]c4=O)O[C@@H]3COP(=O)(S)O[C@H]3C[C@H](n4cnc5c(N)ncnc54)O[C@@H]3COP(=O)(S)O[C@H]3C[C@H](n4cc(C)c(=O)[nH]c4=O)O[C@@H]3COP(=O)(S)O[C@@H]3C[C@@H](n4ccc(N)nc4=O)O[C@H]3CO)[C@@H](OP(=O)(S)OC[C@H]3O[C@@H](n4cnc5c(=O)[nH]c(N)nc54)C[C@@H]3OP(=O)(S)OC[C@H]3O[C@@H](n4cc(C)c(=O)[nH]c4=O)C[C@@H]3O)[C@H]2O)c(=O)[nH]c1=O (stereo partly specified) | inactive | inactive | Active | Active | Active | Active | inactive | inactive | inactive | Active | Active | inactive | Active
